According to PMC12217622 (Nature Communications, 2025):

Experiments:
TaLYR2B = experiment: Radiolabelled LCO binding to membrane fractions, TaLYR2B; design: species or system Triticum aestivum; details: 2 µM competitor
Summary of the method: (§1)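 N. benthamiana leaves (~20 g) were homogenised at 4 °C in Tris pH 8.5, sucrose, EDTA, DTT, PVPP and protease inhibitors, then spun at 3000 x g and 45,000 x g. The pellet was resuspended in 25 mM Na cacodylate pH 6, 1 mM MgCl2, 1 mM CaCl2, 250 mM sucrose. 35S-LCO (enzymatic NodH sulfation) was bound for 1 h on ice, then filtered through glass fibre, washed and counted by scintillation. Three technical replicates.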

MtLYR8 = experiment: Radiolabelled LCO binding to membrane fractions, MtLYR8; design: species or system Medicago truncatula; details: 2 µM competitor
Summary of the method: as §1

TaLYR2D = experiment: Radiolabelled LCO binding to membrane fractions, TaLYR2D; design: species or system Triticum aestivum; details: 2 µM competitor
Summary of the method: as §1

[1] = system: R. irregularis DAOM 197198; experiment: Stimulation of AMF root-length colonization by LCO and CO4 treatments in wheat; assay type: in vivo, Triticum aestivum; details: 10^−7 M treatment
Summary of the method: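 Fielder wheat carried a pZmUBI:BdLYR2-cmyc cassette or empty vector, two lines each. Surface-sterilised seeds were germinated 1 week at 4 °C and 3 days at 25 °C, then planted in attapulgite with 500 R. irregularis DAOM 197198 spores. Plants got 0.5x Long Ashton (7.5 µM NaH2PO4) with 10^-7 M LCO or CO4 or 0.05% acetonitrile at start, 2 and 4 weeks. Roots were stained at 5–6 wpi; colonization was normalised to untreated controls; Kruskal-Wallis test.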

TaLYR2A = experiment: Radiolabelled LCO binding to membrane fractions, TaLYR2A; design: species or system Triticum aestivum; details: 2 µM competitor
Summary of the method: as §1

Structure (SMILES)	competition of LCO binding (TaLYR2B)	competition of LCO binding (MtLYR8)	competition of LCO binding (TaLYR2D)	effect on AMF colonization ([1]; control wheat plants (empty vector))	effect on AMF colonization ([1]; transgenic wheat plants pUbi:BdLYR2)	competition of LCO binding (TaLYR2A)
CC(=O)N[C@H]1[C@H](O[C@H]2[C@H](O)[C@@H](NC(C)=O)C(O)O[C@@H]2CO)O[C@H](CO)[C@@H](O[C@@H]2O[C@H](CO)[C@@H](O[C@@H]3O[C@H](CO)[C@@H](O)[C@H](O)[C@H]3NC(C)=O)[C@H](O)[C@H]2NC(C)=O)[C@@H]1O (stereo partly shown) [CO4]	complete competition	complete competition	complete competition	increased AMF colonization	no further increase	complete competition
CC(=O)N[C@H]1[C@H](O[C@H]2[C@H](O)[C@@H](NC(C)=O)[C@H](O[C@H]3[C@H](O)[C@@H](NC(C)=O)[C@H](O[C@H]4[C@H](O)[C@@H](NC(C)=O)C(O)O[C@@H]4CO)O[C@@H]3CO)O[C@@H]2CO)O[C@H](CO)[C@@H](O[C@@H]2O[C@H](CO)[C@@H](O[C@@H]3O[C@H](CO)[C@@H](O[C@@H]4O[C@H](CO)[C@@H](O[C@@H]5O[C@H](CO)[C@@H](O)[C@H](O)[C@H]5NC(C)=O)[C@H](O)[C@H]4NC(C)=O)[C@H](O)[C@H]3NC(C)=O)[C@H](O)[C@H]2NC(C)=O)[C@@H]1O (stereo partly shown) [CO8]	complete competition	complete competition	complete competition			complete competition
